A selection: hits, their analogues and other compounds. The true share with any hit is near 3%.
TAAR1 agonist: human TAAR1 agonists, primary screen, Fluo-8 calcium fluorescence, CHO RD-HGA16 cells; activation, % at 3 µM; AID 624467, 2012; hit rate 0.99% among 360,000; vehicle wells 0%, saturating PEA agonist 100%;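 active = activation above the mean activation of all test compounds in the run plus 3 SD, cut at about 38% in these data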
Target sequence (Q96RJ0 whole entry, looked up): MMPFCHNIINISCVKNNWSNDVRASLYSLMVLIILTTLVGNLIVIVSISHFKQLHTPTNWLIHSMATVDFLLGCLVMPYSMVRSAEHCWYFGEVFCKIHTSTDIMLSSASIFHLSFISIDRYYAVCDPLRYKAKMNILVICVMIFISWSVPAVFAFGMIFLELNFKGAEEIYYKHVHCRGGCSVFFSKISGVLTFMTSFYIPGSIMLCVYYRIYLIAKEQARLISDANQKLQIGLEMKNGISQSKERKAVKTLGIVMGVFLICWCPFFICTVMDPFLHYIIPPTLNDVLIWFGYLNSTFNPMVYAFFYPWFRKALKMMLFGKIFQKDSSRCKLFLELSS
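Test system: RD-HGA16 (CHO) cells co-expressing Gα16 and hTAAR1 | Doses: Single dose, 3 µM | Schedule: 17-24 h seeding, 75 min 37 °C dye, 30 min RT | Evaluation: % activation from peak over basal fluorescence ratio, DMSO-to-PEA scaled | Technique: Kinetic Fluo-8 calcium fluorescence | Benchmarks: Low control DMSO, high control PEA (EC100)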
M4 antag: human M4 muscarinic receptor antagonists, primary screen, CHO cells, Fluo-8 calcium fluorescence; CHO-hM4 cells, ACh EC80; inhibition, % at 3 µM; hit rate 0.73% among 360,000; AID 624125, 2012;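 active = inhibition above its plate's cutoff, the mean inhibition of sample wells plus 3 SD, cut at about 27% in these data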
CHRM4 PAM: human M4 muscarinic receptor positive allosteric modulators, primary screen, CHO-K1 cells, Fluo-8 calcium fluorescence. hit rate 0.4% among 360,000. Muscarinic acetylcholine receptor M4 (Homo sapiens), P08173. CHO-K1 hM4/Gqi5, ACh EC20; 0% = ACh EC20, 100% = maximal ACh. activation, % at 3 µM;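 active = activation above its plate's cutoff, the mean activation of sample wells plus 3 SD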
CHRM4 agonist: human M4 muscarinic receptor agonists, primary screen, CHO-K1 cells, Fluo-8 calcium fluorescence; Muscarinic acetylcholine receptor M4 (Homo sapiens), P08173; CHO-K1 hM4/Gqi5; vehicle 0%, full acetylcholine response 100%; activation, % at 3 µM; hit rate 0.14% among 360,000; AID 624127, 2012;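 active = activation above the run mean over all test wells plus 3 SD, cut at about 32% in these data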;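 note: peak over basal fluorescence ratio per well then scaled between controls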
TAAR1 antag: human TAAR1 antagonists, primary screen, Fluo-8 calcium fluorescence, CHO RD-HGA16 cells | antagonist | inhibition, % at 3 µM | hit rate 1.5% among 360,000 | Trace amine-associated receptor 1 (Homo sapiens), Q96RJ0;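 active = inhibition above a per-plate cutoff, the mean inhibition of test compounds on that plate plus 3 SD, cut at about 49% in these data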
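Test system: RD-HGA16 CHO cells with stable hTAAR1 and Gα16 / Probe or stimulus: EC80 β-phenethylamine stimulus / Times: seeding 17-24 h prior, 75-min 37 °C, 30-min RT dye loading / Detection: Fluo-8 calcium-sensitive fluorescence / Read-out basis: % inhibition scaled between DMSO and EC80 PEA controls / Repeats: singlicate, one well per test compound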
nonsel antag count: nonselective antagonists in TAAR1 counter-screen cells, counter-screen for hTAAR1 antagonist project, cell-based, fluorescence, calcium. counterscreen cell line, antagonist mode. shares compounds with TAAR1 antag. hit rate 77% among 2,400. inhibition, % at 3 µM; in the data active = inhibition above about 22%;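 note: CHO-Ga16 host cells stimulated with ATP at an EC80 level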
TAAR1 ant conf: human TAAR1 antagonists, retest of hits, confirmation, cell-based, fluorescence | shares compounds with TAAR1 antag | TAAR1-expressing cells, fluorescence antagonist read-out | inhibition, % at 3 µM | hit rate 40% among 2,400 | AID 651785, 2012; in the data active = inhibition above about 49%;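 note: CHO-Ga16 host cells challenged with agonist PEA near its EC80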
Ga16 ag counter: calcium activation in Ga16-expressing cells, counter-screen for TAAR1 antagonist project, cell-based, fluorescence; shares compounds with TAAR1 antag; agonist counterscreen; activation, % at 3 µM; hit rate 18% among 2,400; AID 651953, 2012; in the data active = activation above about 12%
TAAR1 ag counter: TAAR1 activation by candidate antagonists – cell-based, fluorescence, counter-screen for TAAR1 antagonist project; shares compounds with TAAR1 antag; hTAAR1 cell line, agonist mode; activation, % at 3 µM; hit rate 2% among 2,400; in the data active = activation above about 37%;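 note: CHO cells stably expressing TAAR1 with calcium dye readout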
Of the large screens only hits and unclear results are named; the others gave an inactive call (follow-up assays come after a bar, where shown).

CC(C)C[C@@H](CNCC(=O)[C@H](Cc1ccccc1)NC(=O)c1[nH]cnc1C(=O)N[C@@H](C)CN)NC(=O)c1nc[nH]c1C(=O)N[C@@H](C)C(=O)O	none
N#CC1(Nc2ccccc2)C(=O)Nc2ccccc21 (stereo unspecified)	none
C[C@H]1CN([C@@H](C)CO)C(=O)CCCn2cc(nn2)CO[C@@H]1CN(C)S(=O)(=O)c1ccc(F)cc1	none (no result: M4 antag, CHRM4 PAM, CHRM4 agonist)
COc1cccc(C(=O)N(Cc2ccc(N(C)C)cc2)C2CCS(=O)(=O)C2)c1 (stereo unspecified)	TAAR1 antag 106 | nonsel antag count inactive | TAAR1 ant conf inactive | Ga16 ag counter inactive | TAAR1 ag counter inactive
CC(C)C1C(=O)N(Cc2cn(CCC3OCCO3)nn2)CCS(=O)(=O)N1Cc1ccc(-c2ccc(Cl)cc2)cc1 (stereo unspecified)	TAAR1 antag 53 | nonsel antag count 30 | TAAR1 ant conf inactive | Ga16 ag counter inactive | TAAR1 ag counter inactive
O=C1CC(c2ccco2)CC2=C1C1c3ccccc3C(=O)N1c1ccccc1N2 (stereo unspecified)	TAAR1 antag 64 | nonsel antag count 24 | TAAR1 ant conf inactive | Ga16 ag counter inactive | TAAR1 ag counter inactive
COCc1[nH]nc2c1C(c1ccc(F)cc1)N(Cc1ccccc1)C2=O (stereo unspecified)	none (no result: M4 antag, CHRM4 PAM, CHRM4 agonist)
CCOC(=O)Cn1c(COc2ccccc2OC)[n+](C)c2ccccc21	none
Cn1c(CSCc2ccc(Cl)cc2)nnc1SCC(=O)Nc1nccs1	TAAR1 antag 61 | nonsel antag count 42 | TAAR1 ant conf 56 | Ga16 ag counter 17 | TAAR1 ag counter inactive
CCOC(=O)C1CCCN(C(=O)c2cc(Nc3ccc(OC)cc3)nc3ccccc23)C1 (stereo unspecified)	TAAR1 antag 49 | nonsel antag count 29 | TAAR1 ant conf inactive | Ga16 ag counter inactive | TAAR1 ag counter inactive
O=C(Nc1ccc(N2CCOCC2)c(Cl)c1)c1ccc(Cl)cc1	TAAR1 antag 56.8 | nonsel antag count 24.5 | TAAR1 ant conf 48.8 | Ga16 ag counter inactive | TAAR1 ag counter inactive
C[C@@H]1CCCCO[C@H](CN(C)C(=O)CCC(F)(F)F)[C@H](C)CN([C@@H](C)CO)C(=O)c2cc(NS(=O)(=O)c3ccc(Cl)cc3)ccc2O1	none (no result: M4 antag, CHRM4 PAM, CHRM4 agonist)
COC(=O)c1cc2c(c3c4cc(C)ccc4n(C(=O)c4ccccc4)c13)C(=O)N(Cc1ccccc1)C2	TAAR1 antag 67 (no result: M4 antag, CHRM4 PAM, CHRM4 agonist) | nonsel antag count 29 | TAAR1 ant conf 56 | Ga16 ag counter inactive | TAAR1 ag counter inactive
Cc1sc2ncnc(N3CCC(C(=O)N(C)CC(=O)Nc4ccccc4Br)CC3)c2c1C	TAAR1 antag 63 | nonsel antag count 27 | TAAR1 ant conf inactive | Ga16 ag counter inactive | TAAR1 ag counter inactive
COc1cc(SC#N)ccc1N=Cc1c(C)[nH]n(-c2ccc(Cl)cc2)c1=O	none
